Measurements published in ChEMBL document CHEMBL1123691, “Multisubstrate inhibitors of dopamine beta-hydroxylase. 2. Structure-activity relationships at the phenethylamine binding site” (J Med Chem, 1987).
pIC50: −log10 of the molar value. Values belong to the compound of their own block, whether it stands above or below them.

Experiments:
[1] = biological target: T1, Dopamine beta-hydroxylase (Bos taurus) (UniProt P15101); assay: Percent inhibition against bovine Dopamine beta hydroxylase (DBH) at 10E-4 M
T1 sequence (whole entry): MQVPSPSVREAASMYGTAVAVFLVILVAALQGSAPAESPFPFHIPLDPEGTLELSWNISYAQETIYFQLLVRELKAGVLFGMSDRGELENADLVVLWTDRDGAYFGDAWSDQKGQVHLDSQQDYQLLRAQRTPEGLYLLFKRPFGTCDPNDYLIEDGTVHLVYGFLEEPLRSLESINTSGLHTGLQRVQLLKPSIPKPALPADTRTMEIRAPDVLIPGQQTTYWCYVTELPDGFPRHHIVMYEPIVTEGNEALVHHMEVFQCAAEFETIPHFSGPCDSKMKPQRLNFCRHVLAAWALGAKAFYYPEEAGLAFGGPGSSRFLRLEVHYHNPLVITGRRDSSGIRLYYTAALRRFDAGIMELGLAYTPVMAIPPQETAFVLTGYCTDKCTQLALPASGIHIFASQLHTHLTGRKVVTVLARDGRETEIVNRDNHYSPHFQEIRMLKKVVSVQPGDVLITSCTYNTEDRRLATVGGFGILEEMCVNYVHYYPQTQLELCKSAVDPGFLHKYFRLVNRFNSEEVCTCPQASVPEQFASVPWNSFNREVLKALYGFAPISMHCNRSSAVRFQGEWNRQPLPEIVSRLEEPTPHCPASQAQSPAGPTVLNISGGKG
Procedure, shortened: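 DBH activity measured in the presence of 10^-4 M compound; result expressed as percent inhibition.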

[2] = biological target: T1, Dopamine beta-hydroxylase (Bos taurus); assay: Inhibitor dissociation constant vs. tyramine substrate against Dopamine beta hydroxylase at pH 6.0
Procedure, shortened: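 Purified homogeneous DBH, specific activity 25-42 units/mg, assayed at pH 6.0 with tyramine as the varied substrate. Kis taken as slope inhibition constant from Cleland COMP/NONCOMP fits; mean ± SEM.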

[3] = biological target: T2, Dopamine beta-hydroxylase (Bos taurus, UniProt P15101); assay: Inhibitory Concentration against bovine Dopamine beta hydroxylase (DBH); Range is between (21-37).
T2 sequence (P15101 whole entry): T1 sequence (whole entry)

[4] = biological target: T2, Dopamine beta-hydroxylase
[5] = Partition coefficient (logP); format: physicochemical; settings: octanol/water
Procedure, shortened: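 Octanol/pH 7.4 phosphate buffer partitioning at four concentrations, with UV assay of each phase. D taken at infinite dilution by linear regression. pKa by titration in 2:1 MeOH-H2O.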

Rattus norvegicus [6] = assay: Change in DA/NE (Dopamine/Norepinephrine) ratio after oral dosing (50 mg/kg); format: functional
Procedure, shortened: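 Adult male Okamoto-Aoki SHR given vehicle (5% PEG 400, 1% methocel) or suspended drug orally, two doses 18 h apart. Mesenteric arteries taken 2 h after second dose and homogenized in 0.4 M HClO4 with Na2S2O5 and EDTA at 0 °C. Supernatant incubated 60 min at 37 °C with rat liver COMT and [methyl-3H]-S-adenosylmethionine, pH 9.6 Tris; DA and NE measured.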

[7] = biological target: T2, Dopamine beta-hydroxylase; remark: listed apart in the source
[8] = biological target: T2, Dopamine beta-hydroxylase; remark: listed apart in the source
[9] = biological target: T2, Dopamine beta-hydroxylase; assay: Inhibitory Concentration against bovine Dopamine beta hydroxylase (DBH); Range is between (7-38).
[10] = biological target: T1, Dopamine beta-hydroxylase (Bos taurus); assay: Inhibitor dissociation constant vs. tyramine substrate against Dopamine beta hydroxylase at pH 4.5.
Procedure, shortened: (§1)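 Homogeneous purified DBH with specific activity 25-42 units/mg, with tyramine as the varied substrate. The pH 4.5 condition is predominantly ordered: phenethylamine binds before oxygen. The pH 6.6 condition is random. Kis is from standard competitive/noncompetitive kinetic fits, reported as mean ± SEM.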

[11] = biological target: T2, Dopamine beta-hydroxylase; assay: Inhibitory Concentration against bovine Dopamine beta hydroxylase (DBH); Range is between (4.9-6.5)
[12] = biological target: T2, Dopamine beta-hydroxylase; assay: Inhibitory Concentration against bovine Dopamine beta hydroxylase (DBH); Range is between (56-72).
Rattus norvegicus [13] = assay: Mean arterial blood pressure at 4 hr post drug at ip dose of 50 mg/kg for the indicated number of SHR (spontaneous hypertensive rats) relative to blood pressure before dosing; format: functional; settings: route intraperitoneal
Procedure, shortened: (§2)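 Male Okamoto-Aoki SHR, 16–18 weeks, 275-310 g. Femoral artery cannulated under methohexital (10 mg/kg iv), with 2 h recovery, unrestrained. Drug given ip in 20% DMF or po as suspension in 5% PEG 400/1% methocel. BP recorded every 0.5 h for 5–6 h. Mean arterial BP change at 4 h versus predose; mean ± SEM, n rats; vehicle controls run in parallel.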

[14] = biological target: T2, Dopamine beta-hydroxylase; remark: listed apart in the source
[15] = biological target: T2, Dopamine beta-hydroxylase; assay: Inhibitory Concentration against bovine Dopamine beta hydroxylase (DBH); Range is between (1.7-2.4)
[16] = biological target: T2, Dopamine beta-hydroxylase; remark: listed apart in the source
[17] = biological target: T2, Dopamine beta-hydroxylase; remark: listed apart in the source
[18] = biological target: T2, Dopamine beta-hydroxylase; assay: […] against bovine Dopamine beta hydroxylase […]; Range is between (4.2-5.3).
[19] = biological target: T2, Dopamine beta-hydroxylase; remark: listed apart in the source
Rattus norvegicus [20] = assay: Mean arterial blood pressure at 4 hr post drug at ip dose of 100 mg/kg for the indicated number of SHR (spontaneous hypertensive rats) relative to blood pressure before dosing; format: functional; settings: route intraperitoneal; procedure, shortened: as §2
[21] = biological target: T2, Dopamine beta-hydroxylase; remark: listed apart in the source
[22] = biological target: T1, Dopamine beta-hydroxylase (Bos taurus); assay: Inhibitor dissociation constant vs. tyramine substrate against Dopamine beta hydroxylase at pH 6.6; procedure, shortened: as §1
[23] = biological target: T2, Dopamine beta-hydroxylase; assay: Inhibitory Concentration against bovine Dopamine beta hydroxylase (DBH); Range is between (0.060-0.0877).
[24] = biological target: T2, Dopamine beta-hydroxylase; remark: listed apart in the source
[25] = biological target: T2, Dopamine beta-hydroxylase; remark: listed apart in the source
[26] = biological target: T2, Dopamine beta-hydroxylase; assay: Inhibitory Concentration against bovine Dopamine beta hydroxylase (DBH); Range is between (36-102)
[27] = biological target: T2, Dopamine beta-hydroxylase; remark: listed apart in the source
[28] = biological target: T2, Dopamine beta-hydroxylase; remark: listed apart in the source
[29] = biological target: T2, Dopamine beta-hydroxylase; assay: […] against bovine Dopamine beta hydroxylase […]; Range is between (1.8-2.6).
[30] = biological target: T2, Dopamine beta-hydroxylase; remark: listed apart in the source
[31] = biological target: T2, Dopamine beta-hydroxylase; remark: listed apart in the source
[32] = biological target: T2, Dopamine beta-hydroxylase; assay: Inhibitory Concentration against bovine Dopamine beta hydroxylase (DBH); Range is between (23-41).
[33] = biological target: T2, Dopamine beta-hydroxylase; remark: listed apart in the source
[34] = biological target: T2, Dopamine beta-hydroxylase; remark: listed apart in the source
Rattus norvegicus [35] = assay: Mean arterial blood pressure at 4 hr post drug at po dose of 50 mg/kg for the indicated number of SHR (spontaneous hypertensive rats) relative to blood pressure before dosing (expt. no. 13); format: functional; settings: dose 100 mg/kg, in the assay text read “100 mg/kg” for “50 mg/kg”; procedure, shortened: as §2
Rattus norvegicus [36] = assay: Mean arterial blood pressure at 4 hr post drug at po dose of 50 mg/kg for the indicated number of SHR (spontaneous hypertensive rats) relative to blood pressure before dosing (expt. no. 12); format: functional; procedure, shortened: as §2
[37] = biological target: T2, Dopamine beta-hydroxylase; assay: Inhibitory Concentration against bovine Dopamine beta hydroxylase (DBH); Range is between (10-14).
[38] = biological target: T2, Dopamine beta-hydroxylase; remark: listed apart in the source
[39] = biological target: T2, Dopamine beta-hydroxylase; remark: listed apart in the source
[40] = biological target: T2, Dopamine beta-hydroxylase; remark: listed apart in the source

Kis [2]: 9.77 µM
inhibition [1]: 34%
Compound: Cc1ccc(Cn2cc[nH]c2=S)cc1

pIC50 [3]: 4.55
Compound: S=c1[nH]ccn1Cc1ccc(Cl)c(Cl)c1

logP [5]: 1.7
Kis [10]: 0.108 µM
pIC50 [11]: 5.25
Compound: Fc1cccc(Cn2cc[nH]c2=S)c1
Increase (Rattus norvegicus [6]): 364%

logP [5]: 1.02
Compound: Oc1ccc(Cn2cc[nH]c2=S)cc1
Increase (Rattus norvegicus [6]): 92%
Decrease (Rattus norvegicus [13]): 22 mmHg

pIC50 [15]: 5.70
Compound: Oc1ccc(Cn2cc[nH]c2=S)cc1Cl

Kis [2]: 0.83 µM
Compound: S=c1[nH]ccn1Cc1ccccc1

inhibition [1]: 14%
Compound: S=c1[nH]ccn1Cc1ccccc1Cl

pIC50 [16]: 4.28
Compound: O=[N+]([O-])c1ccc(Cn2cc[nH]c2=S)cc1

inhibition [1]: 68%
Compound: COc1ccccc1Cn1cc[nH]c1=S

pIC50 [21]: 3.80
Compound: COc1cccc(Cn2cc[nH]c2=S)c1

pIC50 [24]: 4.02
Compound: S=c1[nH]ccn1Cc1ccc(Cl)cc1

inhibition [1]: 15%
Compound: Cc1ccccc1Cn1cc[nH]c1=S

pIC50 [28]: 4.33
Compound: Fc1ccc(Cn2cc[nH]c2=S)cc1

pIC50 [30]: 3.24
Compound: Oc1ccccc1Cn1cc[nH]c1=S

pIC50 [33]: 4.92
Compound: Oc1ccc(Cn2cc[nH]c2=S)cc1Br

pIC50 [34]: 3.83
Compound: Oc1cccc(Cn2cc[nH]c2=S)c1

pIC50 [37]: 4.92
Compound: S=c1[nH]ccn1Cc1cccc(Cl)c1

pIC50 [38]: 4.28
Compound: S=c1[nH]ccn1Cc1cccc(Cl)c1Cl

Kis [2]: 3.42 µM
inhibition [1]: 43%
Compound: S=c1[nH]ccn1Cc1ccc(Br)cc1

Kis [2]: 9.04 µM
inhibition [1]: 25%
Compound: FC(F)(F)c1ccc(Cn2cc[nH]c2=S)cc1

The remaining lines, values behind:

Compound: COc1ccc(Cn2cc[nH]c2=S)cc1F
inhibition [1]: 67%

Compound: COc1ccc(Cn2cc[nH]c2=S)cc1OC
inhibition [1]: 15%

Compound: COc1c(F)cc(Cn2cc[nH]c2=S)cc1F
pIC50 [4]: 4.44

Compound: S=c1[nH]ccn1Cc1cc(Cl)cc(Cl)c1
logP [5]: 1.78
Increase (Rattus norvegicus [6]): 197%
pIC50 [7]: 5.62

Compound: COc1cc(Cl)c(Cn2cc[nH]c2=S)c(Cl)c1
inhibition [1]: 32%

Compound: Oc1ccc(Cn2cc[nH]c2=S)cc1C(F)(F)F
pIC50 [8]: 3.92

Compound: S=c1[nH]ccn1Cc1ccc(Cl)cc1Cl
pIC50 [9]: 4.77

Compound: COc1ccc(Cn2cc[nH]c2=S)cc1C(F)(F)F
inhibition [1]: 29%

Compound: Oc1c(F)c(F)c(Cn2cc[nH]c2=S)c(F)c1F
pIC50 [12]: 4.21

Compound: Cc1cc(Cn2cc[nH]c2=S)ccc1O
pIC50 [14]: 4.31

Compound: COc1cccc(OC)c1Cn1cc[nH]c1=S
inhibition [1]: 10%

Compound: COc1c(Cl)cc(Cn2cc[nH]c2=S)cc1Cl
pIC50 [17]: 4.33

Compound: Fc1cc(F)cc(CCCn2cc[nH]c2=S)c1
pIC50 [18]: 5.33

Compound: S=c1[nH]ccn1Cc1c(Cl)cccc1Cl
inhibition [1]: 7%

Compound: Oc1c(Cl)cc(Cn2cc[nH]c2=S)cc1Cl
pIC50 [19]: 6.17
Increase (Rattus norvegicus [6]): 12%
Decrease (Rattus norvegicus [20]): 28 mmHg

Compound: Oc1c(F)cc(Cn2cc[nH]c2=S)cc1F
logP [5]: 1.08
Increase (Rattus norvegicus [6]): 165%
Kis [10]: 0.0057 µM
Kis [22]: 0.039 µM
Decrease (Rattus norvegicus [13]): 36 mmHg
pIC50 [23]: 7.13

Compound: O=C(O)c1ccc(Cn2ccnc2S)cc1
inhibition [1]: 1%

Compound: OCc1ccc(Cn2ccnc2S)cc1
inhibition [1]: 6%

Compound: COc1ccc(Cn2ccnc2S)cc1S(N)(=O)=O
inhibition [1]: 7%

Compound: Oc1ccc(Cn2cc[nH]c2=S)cc1F
pIC50 [25]: 5.82
logP [5]: 1.12
Increase (Rattus norvegicus [6]): 78%
Decrease (Rattus norvegicus [20]): 32 mmHg

Compound: Oc1cc(Cl)c(Cn2cc[nH]c2=S)c(Cl)c1
pIC50 [26]: 4.12

Compound: COc1ccc(Cn2cc[nH]c2=S)cc1[N+](=O)[O-]
pIC50 [27]: 3.44

Compound: S=c1[nH]ccn1CCCc1cc(Cl)cc(Cl)c1
pIC50 [29]: 5.68

Compound: COc1ccc(Cn2cc[nH]c2=S)cc1C
inhibition [1]: 72%

Compound: Oc1ccc(Cn2cc[nH]c2=S)cc1O
pIC50 [31]: 5.66

Compound: O=[N+]([O-])c1cc(Cn2cc[nH]c2=S)ccc1O
pIC50 [32]: 4.51

Compound: COc1ccc(Cn2cc[nH]c2=S)cc1Br
inhibition [1]: 60%

Compound: Cc1cccc(C)c1Cn1cc[nH]c1=S
inhibition [1]: 5%

Compound: Fc1cc(F)cc(Cn2cc[nH]c2=S)c1
logP [5]: 1.98
Increase (Rattus norvegicus [6]): 407%
Decrease (Rattus norvegicus [35]): 28 mmHg
Kis [10]: 0.041 µM
Decrease (Rattus norvegicus [13]): 50 mmHg
Decrease (Rattus norvegicus [36]): 22 mmHg

Compound: S=c1[nH]ccn1Cc1cc(Cl)ccc1Cl
pIC50 [39]: 4.01

Compound: S=c1[nH]ccn1Cc1c(Cl)cc(Cl)cc1Cl
pIC50 [40]: 3.99
